This note sets out measurements from ChEMBL document CHEMBL3870351, “Synthesis of 2-methyl-1,4-naphthoquinones with higher gamma-glutamyl carboxylase activity than MK-4 both in vitro and in vivo” (Bioorg Med Chem Lett, 2017).

For data set [1], the target named is T1, Vitamin K-dependent gamma-carboxylase (Homo sapiens) (UniProt P38435).
T1 sequence (whole entry): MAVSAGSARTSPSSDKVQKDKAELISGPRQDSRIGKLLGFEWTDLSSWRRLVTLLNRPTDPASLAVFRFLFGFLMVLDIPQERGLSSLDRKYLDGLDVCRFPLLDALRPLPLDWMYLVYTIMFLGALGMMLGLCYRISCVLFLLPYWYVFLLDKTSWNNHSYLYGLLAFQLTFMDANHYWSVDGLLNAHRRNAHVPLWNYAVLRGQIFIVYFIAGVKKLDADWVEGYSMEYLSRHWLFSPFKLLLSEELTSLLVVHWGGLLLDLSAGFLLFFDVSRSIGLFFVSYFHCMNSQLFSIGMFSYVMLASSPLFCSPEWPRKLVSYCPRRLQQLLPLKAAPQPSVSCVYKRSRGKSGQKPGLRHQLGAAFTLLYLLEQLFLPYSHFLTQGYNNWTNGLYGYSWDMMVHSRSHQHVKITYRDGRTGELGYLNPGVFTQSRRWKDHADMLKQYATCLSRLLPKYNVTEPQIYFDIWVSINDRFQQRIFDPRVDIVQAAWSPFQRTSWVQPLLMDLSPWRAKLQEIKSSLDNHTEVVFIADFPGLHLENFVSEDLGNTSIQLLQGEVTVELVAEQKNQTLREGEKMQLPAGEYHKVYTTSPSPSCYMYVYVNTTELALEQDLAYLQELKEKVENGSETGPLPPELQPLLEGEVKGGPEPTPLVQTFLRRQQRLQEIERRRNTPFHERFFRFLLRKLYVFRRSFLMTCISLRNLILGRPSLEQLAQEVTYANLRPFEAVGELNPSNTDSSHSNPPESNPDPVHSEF
Put plainly: Activation of gamma-glutamyl carboxylase in human MG63 cells assessed as increase in carboxylated osteocalcin level at 50 nM after 72 hrs by enzyme immuno assay. The settings on record: MG-63. In kind it is cell-based. The essentials: (§1)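 Human osteosarcoma MG63 cells; uncarboxylated (ucOC) and carboxylated (cOC) osteocalcin measured in culture media/supernatants; untreated controls received no vitamin K or analogue; run in triplicate.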

Data set [2] in a line: Cytotoxicity against human MG63 cells assessed as decrease in cell viability up to 500 nM by MTT assay. In kind it is toxicity, cell-based. The conditions noted are these: mg-63. The essentials:
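MG63 cells; cell viability measured with compounds at concentrations up to 500 nM.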
On the technique in general: Tetrazolium assays rely on reduction of a dye to a coloured formazan, in cell work by metabolically active cells.

Data set [3] has as its target T1, Vitamin K-dependent gamma-carboxylase (Homo sapiens). Kind of data set: Activation of gamma-glutamyl carboxylase in human MG63 cells assessed as reduction in un-carboxylated osteocalcin level at 50 nM after 72 hrs by enzyme immuno assay. In kind it is cell-based. The settings on record: MG-63. The gist of the method: as §1
For data set [4], the species on record is Rattus norvegicus. Kind of data set: Restoration of prothrombin activity in vitamin-K deficient diet fed Wistar-Kyoto rat assessed as plasma prothrombin level at 5 ug/g of food for 2 days by one-stage PT-based clotting assay (reference value: 60%). In kind it is functional.
Data set [5] is filed under the species Rattus norvegicus. Kind of data set: Toxicity in vitamin-K deficient diet fed Wistar-Kyoto rat assessed as change in body weight at 0.5 ug/g of food for 5 days. In kind it is organism-based. The conditions noted are these: in vivo, po, 120 h.
The species named for data set [6] is Rattus norvegicus. Kind of data set: Toxicity in vitamin-K deficient diet fed Wistar-Kyoto rat assessed as change in body weight at 5 ug/g of food for 2 to 5 days. In kind it is organism-based. The settings on record: in vivo, po.
Data set [7] is filed under the species Rattus norvegicus. Kind of data set: Restoration of prothrombin activity in vitamin-K deficient diet fed Wistar-Kyoto rat assessed as plasma prothrombin level at 5 ug/g of food for 5 days by one-stage PT-based clotting assay (reference value: 60%). In kind it is functional.

Activity calls are given as the source filed them. The rule behind the calls is not given here.

On to `COc1c(C)c(CC(=O)O)c(OC)c2ccccc12`, for which the result in data set [1] and in data set [3] was Active. Moreover, the Activity entry in data set [2] was “Non-Toxic”.
Turning to `CC(C)=CCC/C(C)=C/CC/C(C)=C/CC/C(C)=C/CC1=C(C)C(=O)c2ccccc2C1=O`, the outcome in data set [1] and in data set [3] was Active.
Consider `CCOC(=O)CC1=C(C)C(=O)c2ccccc2C1=O`, for which the result in data set [1] and in data set [3] was Active. In data set [2], the Activity result is “Non-Toxic”.
Consider `CC1=C(Br)C(=O)c2ccccc2C1=O`, for which the Activity entry in data set [2] is on record as “Non-Toxic”.
For `CCCCCCCCCCCCCCNC(=O)CC1=C(C)C(=O)c2ccccc2C1=O`, the Activity in the data set filed under Rattus norvegicus [4] is recorded as 107%; in the data set listed under Rattus norvegicus [5], “Non-Toxic”; in the data set filed under Rattus norvegicus [6], “Non-Toxic”; in data set [2] it was “Non-Toxic”; in the data set filed under Rattus norvegicus [7], 106%. Besides, the outcome in data set [1] and in data set [3] was Active.
On to `CCCCCCCCCCCCCCCCCCNC(=O)CC1=C(C)C(=O)c2ccccc2C1=O`, for which the Activity result in data set [2] is listed as “Non-Toxic”. Besides, the result in data set [3] was Active.
Turning to `CC1=CC(=O)c2ccccc2C1=O` [MENADIONE], the Activity result in data set [2] was “Non-Toxic”.
Turning to `CCOC(=O)Cc1c(C)c(OC)c2ccccc2c1OC`, the Activity result in data set [2] is “Non-Toxic”.
Regarding `CCCCCCCCCCCCCCCCCNC(=O)CC1=C(C)C(=O)c2ccccc2C1=O`, the Activity result in data set [2] is “Non-Toxic”. In addition, in data set [3], the outcome was Active.
`CCCCCCCCCCCCCCCCNC(=O)CC1=C(C)C(=O)c2ccccc2C1=O`: the result in data set [1] and in data set [3] was Active. Moreover, in data set [2], the Activity entry is “Non-Toxic”.
As for `COc1c(C)c(Br)c(OC)c2ccccc12`, the Activity entry in data set [2] is recorded as “Non-Toxic”.
Take `CC1=C(CC(=O)O)C(=O)c2ccccc2C1=O`: the result in data set [1] and in data set [3] was Active. Moreover, the Activity entry in data set [2] is “Non-Toxic”.
